ChEMBL document CHEMBL1138918, “Discovery of potent and orally available malonyl-CoA decarboxylase inhibitors as cardioprotective agents” (J Med Chem, 2006)
The source made the active and inactive calls. No cut-off for these calls is given here.

Tests used:
[1] = species on record: Rattus norvegicus; test: Increase in glucose oxidation rate in rat heart at 10 uM relative to control; type: functional
In short: (§1)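 Isolated working rat hearts; glucose oxidation rate expressed as ratio of compound-treated to 0.05% DMSO vehicle control, n = 8 hearts; test concentration 10 µM, or 1 µM where stated.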

[2] = Half life in Sprague-Dawley rat at 10 mg/kg, iv; type: ADME, organism-based; parameters: dose 10 mg/kg, route intravenous; conditions: in vivo
[3] = Oral bioavailability in Sprague-Dawley rat at 10 mg/kg, iv and po; type: ADME, organism-based; conditions: in vivo
In short: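 Rats dosed iv and po; F computed as ratio of dose-normalized oral to iv plasma AUC over the same time frame.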

[4] = Tmax in Sprague-Dawley rat at 10 mg/kg, po; type: ADME, organism-based; parameters: dose 10 mg/kg, route oral; conditions: in vivo
[5] = tested on: Rattus norvegicus; test: Volume of distribution in Sprague-Dawley rat at 10 mg/kg, iv or po; type: ADME, organism-based; parameters: dose 10 mg/kg, route oral; conditions: in vivo
[6] = Cmax in Sprague-Dawley rat at 10 mg/kg, po; type: ADME, organism-based; parameters: dose 10 mg/kg, route oral; conditions: in vivo
[7] = species on record: Rattus norvegicus; test: Cardioprotective activity in global ischemia-reperfusion rat model; type: functional, organism-based
In short: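 Isolated rat hearts perfused aerobically 30 min, then 30 min global no-flow ischemia and 60 min aerobic reperfusion; compound at 1 µM added to perfusate either before ischemia or at onset of reperfusion.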

[8] = species on record: Rattus norvegicus; test: Increase in glucose oxidation rate in rat heart at 1 uM relative to control; type: functional; in short: as §1

Row | SMILES | Activity [1] [%] | further results
1 | CC(C)CCCC(C)NC(=O)C1=NOC(C(O)(C(F)(F)F)C(F)(F)F)C1 (stereo unspecified) | 1.26 | –
2 | CC(C)C[C@@H](CC(=O)OC(C)(C)C)NC(=O)C1=NOC(C(O)(C(F)(F)F)C(F)(F)F)C1 (stereo partly specified) | 3.24 | –
3 | CC(C)CC(CC(=O)OC(C)(C)C)NC(=O)C1=NOC(C(O)(C(F)(F)F)C(F)(F)F)C1 (stereo unspecified) | 4.28 | –
4 | CC(C)(C)OCCCNC(=O)C1=NOC(C(O)(C(F)(F)F)C(F)(F)F)C1 (stereo unspecified) | 5.42 | –
5 | CCCCCC(C)NC(=O)C1=NOC(C(O)(C(F)(F)F)C(F)(F)F)C1 (stereo unspecified) | 0.8 | –
6 | CC(CC(=O)OC(C)(C)C)NC(=O)C1=NOC(C(O)(C(F)(F)F)C(F)(F)F)C1 (stereo unspecified) | 7.32 | half-life [2]: 2.3 h; bioavailability [3]: 74%; Tmax [4]: 0.5 h; Vss [5]: 2.193 L/kg; Cmax [6]: 2680 ng/mL; Activity [7]: Active; Activity [8]: 3.07%
7 | C[C@@H](CC(=O)OC(C)(C)C)NC(=O)C1=NOC(C(O)(C(F)(F)F)C(F)(F)F)C1 (stereo partly specified) | 5.01 | –
8 | CC(C)(C)OC(=O)CCNC(=O)C1=NOC(C(O)(C(F)(F)F)C(F)(F)F)C1 (stereo unspecified) | 4.54 | –
9 | CC(C)CN(CC(C)C)C(=O)C1=NOC(C(O)(C(F)(F)F)C(F)(F)F)C1 (stereo unspecified) | 2.11 | –
